Converted amounts (≈) assume the structure as drawn. The source made the active and inactive calls. The rule behind the calls is not given here.
Experiments:
[1] = tested on: Cunninghamella bertholletiae; assay: Antifungal activity against Cunninghamella bertholletiae UTHSC 05-2275 infected in neutropenic OF1 mouse assessed as increase in mouse survival rate at 80 mg/kg, po qd administered 1 day after infection for 7 days relative to untreated control; type: functional, organism-based; design: dose 80 mg/kg
Procedure, shortened: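 Male OF1 mice, about 30 g, made neutropenic with cyclophosphamide 200 mg/kg i.p. plus 5-fluorouracil 150 mg/kg i.v. 1 day before challenge. Infected i.v. via the lateral tail vein with 1 × 10⁴ CFU of hemacytometer-counted sporangiospores in 0.2 ml saline. Ceftazidime 5 mg/day s.c. on days 1–7. Oral treatment started 24 h after challenge; 10 mice per group; checked daily for 20 days; Kaplan-Meier mean survival time, log-rank test.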

[2] = tested on: Cunninghamella bertholletiae; assay: Antifungal activity against Cunninghamella bertholletiae UTHSC 05-2275 after 24 hrs by broth microdilution method; type: functional; settings: UTHSC 05-2275, 24 h
Procedure, shortened: (§1)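 CLSI broth microdilution for filamentous fungi. Isolates were stored at −80°C and subcultured on potato dextrose agar at 35°C. MICs were read after 24 h. […] The QC strain was Paecilomyces variotii ATCC 36257.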

[3] = tested on: Cunninghamella bertholletiae; assay: Antifungal activity against Cunninghamella bertholletiae FMR-9598 after 24 hrs by broth microdilution method; type: functional; settings: FMR-9598, 24 h; procedure, shortened: as §1
[4] = tested on: Cunninghamella bertholletiae; assay: Antifungal activity against Cunninghamella bertholletiae UTHSC 04-2581 after 24 hrs by broth microdilution method; type: functional; settings: UTHSC 04-2581, 24 h; procedure, shortened: as §1
[5] = tested on: Cunninghamella bertholletiae; assay: Antifungal activity against Cunninghamella bertholletiae UTHSC 03-2241 after 24 hrs by broth microdilution method; type: functional; settings: UTHSC 03-2241, 24 h; procedure, shortened: as §1
[6] = tested on: Cunninghamella bertholletiae; assay: Antifungal activity against Cunninghamella bertholletiae UTHSC 06-1945 after 24 hrs by broth microdilution method; type: functional; settings: UTHSC 06-1945, 24 h; procedure, shortened: as §1
[7] = Antifungal activity against Cunninghamella echinulata UTHSC 03-3725 after 24 hrs by broth microdilution method; type: functional; procedure, shortened: as §1
[8] = Antifungal activity against Cunninghamella echinulata FMR 10974 after 24 hrs by broth microdilution method; type: functional; procedure, shortened: as §1
[9] = Antifungal activity against Cunninghamella echinulata FMR 10973 after 24 hrs by broth microdilution method; type: functional; procedure, shortened: as §1
[10] = Antifungal activity against Cunninghamella echinulata UTHSC 01-2298 after 24 hrs by broth microdilution method; type: functional; procedure, shortened: as §1
[11] = tested on: Cunninghamella bertholletiae; assay: Antifungal activity against Cunninghamella bertholletiae UTHSC 05-2275 infected in neutropenic OF1 mouse assessed as decreased fungal load in lung at 60 mg/kg, po qd administered 1 day post infection measured after 4 to 5 days relative to untreated control; type: functional, organism-based; design: dose 60 mg/kg
Procedure, shortened: (§2)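 Neutropenic male OF1 mice (cyclophosphamide 200 mg/kg i.p. plus 5-fluorouracil 150 mg/kg i.v., day −1) were given 1 × 10⁴ CFU sporangiospores i.v. in 0.2 ml saline. Treatment from 24 h: 0.8 mg/kg i.v. or oral doses once daily; 10 mice per group. Killed at day 5 (day 4 if moribund). About half of brain, lungs and kidneys homogenized in saline; 10-fold dilutions plated on PDA for 24 h at 35°C; log₁₀ CFU/g tissue.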

[12] = tested on: Cunninghamella bertholletiae; assay: Antifungal activity against Cunninghamella bertholletiae UTHSC 05-2275 infected in neutropenic OF1 mouse assessed as decreased fungal load in kidney at 60 mg/kg, po qd administered 1 day post infection measured after 4 to 5 days relative to untreated control; type: functional, organism-based; design: dose 60 mg/kg; procedure, shortened: as §2
[13] = tested on: Cunninghamella bertholletiae; assay: Antifungal activity against Cunninghamella bertholletiae UTHSC 05-2275 infected in neutropenic OF1 mouse assessed as decreased fungal load in lung at 80 mg/kg, po qd administered 1 day post infection measured after 4 to 5 days relative to untreated control; type: functional, organism-based; design: dose 80 mg/kg; procedure, shortened: as §2
[14] = tested on: Cunninghamella bertholletiae; assay: Antifungal activity against Cunninghamella bertholletiae UTHSC 05-2275 infected in neutropenic OF1 mouse assessed as decreased fungal load in kidney at 80 mg/kg, po qd administered 1 day post infection measured after 4 to 5 days relative to untreated control; type: functional, organism-based; design: dose 80 mg/kg; procedure, shortened: as §2
[15] = tested on: Cunninghamella bertholletiae; assay: Antifungal activity against Cunninghamella bertholletiae UTHSC 06-1945 infected in neutropenic OF1 mouse assessed as decreased fungal load in kidney at 60 mg/kg, po qd administered 1 day post infection measured after 4 to 5 days relative to untreated control; type: functional, organism-based; design: dose 60 mg/kg; procedure, shortened: as §2
[16] = tested on: Cunninghamella bertholletiae; assay: Antifungal activity against Cunninghamella bertholletiae UTHSC 06-1945 infected in neutropenic OF1 mouse assessed as decreased fungal load in lung at 60 mg/kg, po qd administered 1 day post infection measured after 4 to 5 days relative to untreated control; type: functional, organism-based; design: dose 60 mg/kg; procedure, shortened: as §2
[17] = tested on: Cunninghamella bertholletiae; assay: Antifungal activity against Cunninghamella bertholletiae UTHSC 03-2241 infected in neutropenic OF1 mouse assessed as decreased fungal load in lung at 60 mg/kg, po qd administered 1 day post infection measured after 4 to 5 days relative to untreated control; type: functional, organism-based; design: dose 60 mg/kg; procedure, shortened: as §2
[18] = tested on: Cunninghamella bertholletiae; assay: Antifungal activity against Cunninghamella bertholletiae UTHSC 03-2241 infected in neutropenic OF1 mouse assessed as decreased fungal load in kidney at 60 mg/kg, po qd administered 1 day post infection measured after 4 to 5 days relative to untreated control; type: functional, organism-based; design: dose 60 mg/kg; procedure, shortened: as §2
[19] = tested on: Cunninghamella bertholletiae; assay: Antifungal activity against Cunninghamella bertholletiae UTHSC 03-2241 infected in neutropenic OF1 mouse assessed as decreased fungal load in lung at 0.8 mg/kg, iv qd administered 1 day post infection measured after 4 to 5 days relative to untreated control; type: functional, organism-based; design: dose 0.8 mg/kg; procedure, shortened: as §2
[20] = tested on: Cunninghamella bertholletiae; assay: Antifungal activity against Cunninghamella bertholletiae UTHSC 04-2581 infected in neutropenic OF1 mouse assessed as decreased fungal load in lung at 60 mg/kg, po qd administered 1 day post infection measured after 4 to 5 days relative to untreated control; type: functional, organism-based; design: dose 60 mg/kg; procedure, shortened: as §2
[21] = tested on: Cunninghamella bertholletiae; assay: Antifungal activity against Cunninghamella bertholletiae UTHSC 04-2581 infected in neutropenic OF1 mouse assessed as decreased fungal load in kidney at 60 mg/kg, po qd administered 1 day post infection measured after 4 to 5 days relative to untreated control; type: functional, organism-based; design: dose 60 mg/kg; procedure, shortened: as §2
[22] = tested on: Cunninghamella bertholletiae; assay: Antifungal activity against Cunninghamella bertholletiae FMR-9598 infected in neutropenic OF1 mouse assessed as decreased fungal load in kidney at 0.8 mg/kg, iv qd administered 1 day post infection measured after 4 to 5 days relative to untreated control; type: functional, organism-based; design: dose 0.8 mg/kg; procedure, shortened: as §2
[23] = tested on: Cunninghamella bertholletiae; assay: Antifungal activity against Cunninghamella bertholletiae FMR-9598 infected in neutropenic OF1 mouse assessed as decreased fungal load in lung at 60 mg/kg, po qd administered 1 day post infection measured after 4 to 5 days relative to untreated control; type: functional, organism-based; design: dose 60 mg/kg; procedure, shortened: as §2
[24] = tested on: Cunninghamella bertholletiae; assay: Antifungal activity against Cunninghamella bertholletiae FMR-9598 infected in neutropenic OF1 mouse assessed as decreased fungal load in kidney at 60 mg/kg, po qd administered 1 day post infection measured after 4 to 5 days relative to untreated control; type: functional, organism-based; design: dose 60 mg/kg; procedure, shortened: as §2
[25] = tested on: Cunninghamella bertholletiae; assay: Antifungal activity against Cunninghamella bertholletiae UTHSC 05-2275 infected in diabetic OF1 mouse assessed as increase in mouse survival rate at 60 mg/kg, po qd administered 1 day after infection for 7 days relative to untreated control; type: functional, organism-based; design: dose 60 mg/kg
Procedure, shortened: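 Male OF1 mice made diabetic with streptozocin 210 mg/kg i.p.; blood glucose above 250 mg/dl at day 10 required. Infected i.v. via the tail vein with 1 × 10⁵ CFU sporangiospores in 0.2 ml saline. Ceftazidime 5 mg/day s.c. on days 1–7. Oral once-daily treatment from day 1 for 7 days; 10 mice per group; followed for 20 days; Kaplan-Meier mean survival time, log-rank test.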

Structure (SMILES) | Activity [1] | MIC [2] | MIC [3] | MIC [4] | MIC [5] | MIC [6] | MIC [7] | MIC [8] | MIC [9] | MIC [10] | Activity [11] | Activity [12] | Activity [13] | Activity [14] | Activity [15] | Activity [16] | Activity [17] | Activity [18] | Activity [19] | Activity [20] | other results
C[C@@H]1[C@H](O)[C@@H](C)/C=C/C=C/C=C/C=C/C=C/C=C/C=C/[C@H](O[C@@H]2O[C@H](C)[C@@H](O)[C@H](N)[C@@H]2O)C[C@@H]2O[C@](O)(C[C@@H](O)C[C@@H](O)[C@H](O)CC[C@@H](O)C[C@@H](O)CC(=O)O[C@H]1C)C[C@H](O)[C@H]2C(=O)O [AMPHOTERICIN B] | Active | 2 µg/mL (≈ 2.16 µM) | 2 µg/mL (≈ 2.16 µM) | 4 µg/mL (≈ 4.33 µM) | 4 µg/mL (≈ 4.33 µM) | 4 µg/mL (≈ 4.33 µM) | 8 µg/mL (≈ 8.66 µM) | 8 µg/mL (≈ 8.66 µM) | 4 µg/mL (≈ 4.33 µM) | 16 µg/mL (≈ 17.3 µM) | Active | Active | Active | Active | Active | Active | Active | Active | Active | Active | Activity [21]: Active; Activity [22]: Active; Activity [23]: Active; Activity [24]: Active
CC[C@@H]([C@H](C)O)n1ncn(-c2ccc(N3CCN(c4ccc(OC[C@@H]5CO[C@@](Cn6cncn6)(c6ccc(F)cc6F)C5)cc4)CC3)cc2)c1=O [POSACONAZOLE] | Active | 0.5 µg/mL (≈ 0.713 µM) | 0.5 µg/mL (≈ 0.713 µM) | 0.5 µg/mL (≈ 0.713 µM) | 0.5 µg/mL (≈ 0.713 µM) | 0.5 µg/mL (≈ 0.713 µM) | 1 µg/mL (≈ 1.43 µM) | > 16 µg/mL | > 16 µg/mL | 16 µg/mL (≈ 22.8 µM) | Active | Active | Active | Active | Active | Active | Active | Active | Active | Active | Activity [25]: Active; Activity [21]: Active; Activity [22]: Active; Activity [23]: Active; Activity [24]: Active
